Rows were chosen to be rich in hits. Some 3.7% of all compounds tested hit in one or more screens of this group.
NPY-Y2 antag: antagonists of human neuropeptide Y receptor Y2 | AID 793 | inhibition, % at 2.7 µM | actives 0.99% (n = 140,000) | NPY-Y2 expressing cells, antagonist mode; in the data active = inhibition above about 17%;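 also: 0% = vehicle with agonist challenge and 100% = reference antagonist with challenge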
Target sequence (P49146 whole entry, looked up): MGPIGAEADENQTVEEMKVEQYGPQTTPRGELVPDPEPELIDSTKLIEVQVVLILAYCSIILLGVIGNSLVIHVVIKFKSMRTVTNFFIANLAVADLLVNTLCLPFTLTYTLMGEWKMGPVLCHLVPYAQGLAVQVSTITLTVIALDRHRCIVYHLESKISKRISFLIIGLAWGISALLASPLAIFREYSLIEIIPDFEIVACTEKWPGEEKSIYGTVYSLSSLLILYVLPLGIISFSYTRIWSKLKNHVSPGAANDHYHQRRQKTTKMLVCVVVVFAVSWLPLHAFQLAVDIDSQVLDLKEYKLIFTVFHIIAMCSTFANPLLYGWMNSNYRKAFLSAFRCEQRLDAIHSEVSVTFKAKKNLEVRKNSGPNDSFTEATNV
KCC2 mod: modulators of human KCC2 chloride dependent transport; Q9H2X9; actives 2.2% (n = 190,000); KCC2 cells, thallium flux FluoZin-2 fluorescence; B-score of Tl+ flux slope (higher = more flux/activation; lower = inhibition) at 10 µM; AID 1456;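 active = thallium flux slope and its plate-corrected score both differing from the plate sample mean at a set confidence after two filtering rounds, in either direction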;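 also: slope of fluorescence scaled to starting intensity during 10 to 20 s after thallium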
NPY-Y1 antag: blocks the human neuropeptide Y Y1 receptor; P25929; HEK293-CNG Y1 cells, membrane potential fluorescence; NPY at EC95, then isoproterenol; inhibition, % at 3.6 µM; actives 1% (n = 200,000);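 active = inhibition above the campaign mean inhibition of all tested compounds plus 3 SD, cut at about 20% in these data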;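 also: 0% = DMSO wells given NPY plus isoproterenol and 100% = isoproterenol alone without NPY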
Target sequence (P25929 whole entry, looked up): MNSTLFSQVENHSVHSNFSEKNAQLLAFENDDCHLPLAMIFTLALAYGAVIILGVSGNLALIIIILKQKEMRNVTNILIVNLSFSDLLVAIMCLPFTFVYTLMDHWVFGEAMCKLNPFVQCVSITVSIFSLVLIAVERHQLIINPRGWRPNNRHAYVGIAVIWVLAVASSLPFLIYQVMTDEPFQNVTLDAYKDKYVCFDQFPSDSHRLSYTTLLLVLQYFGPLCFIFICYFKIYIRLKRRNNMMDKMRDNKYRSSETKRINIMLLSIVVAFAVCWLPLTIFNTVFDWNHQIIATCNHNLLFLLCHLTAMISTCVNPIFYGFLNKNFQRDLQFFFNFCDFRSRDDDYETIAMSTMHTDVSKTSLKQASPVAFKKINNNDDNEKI
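Material: HEK293 Y1/CNG channel cell line | Also added: NPY (25 nM), isoproterenol (1 µM), Ro 20-1724 (25 µM) | Compound: One concentration, 3.6 µM, in 0.4% DMSO | Schedule: 3 h dye uptake, 1 h room-temperature compound, 45 min post-isoproterenol | Signal: Membrane-potential fluorescent dye readout | Read-out: % inhibition of NPY effect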
NPY1 pot ag: potentiates or activates human NPY-Y1 receptor; AID 1304; P25929; NPY-Y1 expressing cells, potentiator/agonist activation; actives 0.37% (n = 220,000); activation, % at 3.6 µM; in the data active = activation above about 33%, passing the limit was not always enough;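 also: cells stimulated with NPY at EC10 then isoproterenol at EC100; 0% = low agonist plus stimulus and 100% = saturating agonist plus stimulus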
NPY-Y2 PAM-ag: potentiates or activates human NPY-Y2 receptor; P49146; activation, % at 3.6 µM; cells expressing NPY-Y2, potentiator/agonist read-out; actives 0.45% (n = 220,000); in the data active = activation above about 27%;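 also: cells stimulated with NPY near EC25 plus isoproterenol at EC100; 0% = vehicle plus submaximal agonist and 100% = vehicle plus saturating agonist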
Furin inhibitor: human furin inhibition; P09958; purified furin, fluorogenic substrate cleavage; inhibition, % at 20 µM or 30 µM; actives 0.061% (n = 220,000); in the data active = inhibition above about 25%
KCC2 secondary: confirmation of human KCC2 transport modulators | shares compounds with KCC2 mod | HEK293-KCC2, thallium flux, FluoZin2 fluorescence; active compounds read high | normalised thallium flux (F/F0 slope) at 10 µM | actives 15% (n = 3,700) | AID 1713;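 active = thallium flux slope above the same plate's solvent-only control mean plus 3 SD; inconclusive = the two replicate wells disagree; inactive = no significant difference from solvent-only control wells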
KCC2 bumet counter: thallium flux persisting under bumetanide in KCC2 cells, counter-screen secondary assay; normalized thallium flux at 10 µM; shares compounds with KCC2 mod; actives 49% (n = 3,700); HEK293-KCC2 + bumetanide/ouabain, thallium flux FluoZin2; active compounds read high;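 active = thallium entry rate above the same plate's blocked-transporter control wells by more than 3 SD; inconclusive = the two repeat wells disagree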;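 also: raw slope of fluorescence over initial fluorescence between 10 and 20 s after thallium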
KCC2 secondary2: confirmation of human KCC2 transport modulators | shares compounds with KCC2 mod | normalized thallium flux at 10 µM | actives 23% (n = 3,700) | HEK293-KCC2, thallium flux FluoZin2 fluorescence; actives lie on both sides; F/F0 rise rate, 10–20 s post-thallium;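 active = thallium flux slope more than 3 SD above or below the plate's solvent-only control mean, mostly below; inconclusive = the two repeat wells disagreed; inactive = no significant shift from solvent-only controls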;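 also: raw slope with 0.1% DMSO as baseline and bumetanide as block control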
HEK counter1: parental HEK flux effect, counter-screen. shares compounds with KCC2 mod. HEK293 parental cells, thallium flux FluoZin2, ouabain; baseline-ratio fluorescence slope, 10–20 s after thallium. thallium flux rate (normalised fluorescence) at 10 µM. actives 46% (n = 3,700);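 active = thallium flux rate significantly above the same plate's solvent-only control wells, beyond their mean plus 3 SD; inconclusive = the two replicate wells gave conflicting results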
KCC2 retest ouab: modulates human KCC2 on retest with ouabain; shares compounds with KCC2 mod; HEK293-KCC2, thallium flux FluoZin2 fluorescence; bidirectional: low = inhibitor, high = activator; raw Tl+ flux slope (below DMSO = inhibition, above = activation) at 10 µM; actives 48% (n = 3,700); AID 1717;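 active = thallium flux slope beyond 3 SD from same-plate DMSO control mean in most replicates, usually higher, sometimes lower; inconclusive = repeat tests gave conflicting results; inactive = no significant difference from controls in most replicates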;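 also: slope of initial-normalized fluorescence between seconds 10 and 20 after thallium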
HEK counter2: parental HEK flux effect, counter-screen 2. shares compounds with KCC2 mod. HEK293 parental, thallium flux FluoZin-2 fluorescence slope. thallium flux slope at 10 µM. actives 33% (n = 3,700);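 active = thallium flux slope above the same plate's solvent-control mean plus 3 SD in both duplicate wells; inconclusive = duplicate wells that disagreed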;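 also: run without ouabain in cells lacking the KCC2 cotransporter; slope of fluorescence scaled to its starting value between 10 and 20 s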
Numbers without * were called inactive; ? = inconclusive; nt = not tested or not shown.

SMILES | NPY-Y2 antag | KCC2 mod | NPY-Y1 antag | NPY1 pot ag | NPY-Y2 PAM-ag | Furin inhibitor | KCC2 secondary | KCC2 bumet counter | KCC2 secondary2 | HEK counter1 | KCC2 retest ouab | HEK counter2
CC12CC(NC(=O)N1c1cccc(C(=O)N3CCN(c4ccccc4)CC3)c1)c1ccccc1O2 (stereo unspecified) | 0 | -0.86 | -1 | 8 | 4 | -12 | nt | nt | nt | nt | nt | nt
NC(=O)c1ccc(F)cc1 | -3 | 0.81 | 8 | 8 | 7 | -17 | 0.0056 | 0.0046 | 0.028 | 0.0073 | 0.018 | 0.0094
O=C(N/N=C/C(Br)=C/c1ccccc1)c1n[nH]c2c1CCC2 | 4 | nt | 11 | 1 | -12 | -14 | 0.0077 | 0.0066 | 0.028 | 0.007 | ? | 0.0099
O=c1c2ccccc2[nH]c(=S)n1CCC1=CCCCC1 | 3 | 38* | -6 | 0 | -2 | -11 | ? | 0.082* | 0.048* | 0.032* | 0.043* | 0.026*
Cc1ccc(C)c(S(=O)(=O)N2CCN(CC(=O)N3CCc4ccccc4C3)CC2)c1 | 4 | -4.1* | 3 | 11 | -2 | -15 | 0.0072 | 0.0059 | 0.03 | 0.0067 | 0.022* | ?
CCCNC(=O)c1csc2c1CCCCC2 | 2 | 0.37 | 1 | -20 | -6 | -13 | nt | nt | nt | nt | nt | nt
COc1ccc(C(=O)C[n+]2cc(-c3ccc(OC)cc3)n3c2CCCC3)cc1 | nt | 0.17 | 1 | 4 | -1 | -14 | nt | nt | nt | nt | nt | nt
Cc1ccc2c(c1)CCCN2C(=O)c1cc2ccccc2oc1=O | 2 | -0.6 | 0 | -11 | 5 | -19 | nt | nt | nt | nt | nt | nt
COc1ccccc1N(CC(=O)Nc1c(C)n(C)n(-c2ccccc2)c1=O)S(=O)(=O)c1ccc(C)cc1 | nt | -0.8 | 9 | -1 | -2 | -22 | nt | nt | nt | nt | nt | nt
N=C1C(c2ccccc2)=C(O)CN1c1cccc(S(=O)(=O)N2CCOCC2)c1 | nt | 0.021 | nt | -7 | -1 | -20 | nt | nt | nt | nt | nt | nt
C[C@@H](C[C@@H](O)[C@H](O)C(C)(C)O)[C@@H]1CC[C@]2(C)C3=CC[C@H]4C(C)(C)C(=O)CC[C@]4(C)[C@H]3CC[C@@]12C | 1 | 4.8* | 0 | -9 | -1 | -9 | 0.0052 | 0.031* | 0.031 | 0.0077 | ? | 0.011
CC/C(=N\NC(=O)CCC(=O)NCc1ccccc1)c1ccc(O)cc1 | nt | 1.1 | 1 | 4 | 9 | -29 | nt | nt | nt | nt | nt | nt
Oc1ccccc1OCc1nc2ccccc2s1 | 2 | -1.9 | 1 | -20 | -3 | -12 | nt | nt | nt | nt | nt | nt
Clc1ccc(-c2cc(CSc3ccccc3)on2)cc1 | 15 | 0.21 | 8 | -43 | -3 | -11 | nt | nt | nt | nt | nt | nt
CN(C)c1ccc(P(=O)(OCc2ccccc2)C(O)c2ccccc2)cc1 (stereo unspecified) | nt | -1.2 | nt | -7 | -11 | -17 | nt | nt | nt | nt | nt | nt
Cc1ccc(NC(=S)N=Nc2c(O)n(C)c3ccc(S(=O)(=O)N4CCOCC4)cc23)cc1C | 2 | 7.4* | -1 | 12 | 8 | -5 | 0.011 | 0.013* | 0.034 | 0.032* | ? | 0.018*
CCOC(=O)c1[nH]c(C=O)c(C(=O)OCC)c1C | nt | 26* | -8 | 14 | -1 | -25 | 0.0059 | 0.051* | 0.04* | 0.029* | 0.044* | 0.031*
O=c1/c(=C/c2ccc(O)c([N+](=O)[O-])c2)sc2nc3ccccc3n12 | nt | -3.7* | -3 | 6 | 0 | -2 | 0.0058 | 0.0049 | 0.031 | 0.0078 | 0.017 | 0.01
Cc1ccc(NC(=O)C2(c3cccs3)CCOCC2)cc1C | 3 | -0.029 | -2 | 10 | -1 | -14 | nt | nt | nt | nt | nt | nt
O=S(=O)(CCOc1ccccc1)c1nc2ccccc2[nH]1 | 1 | nt | 3 | -18 | -13 | -8 | 0.0077 | 0.0059 | 0.036 | 0.0044 | 0.018 | 0.011
COc1ccc(-c2cc(C(F)(F)F)n3ncc(C(=O)NCC4CCCO4)c3n2)cc1OC (stereo unspecified) | 4 | nt | -1 | 0 | 2 | -27 | nt | nt | nt | nt | nt | nt
O=C(Nc1nc2c(Br)cc(Br)cc2c(=O)s1)C1CCC1 | nt | 9.9* | nt | -11 | -7 | -23 | 0.024* | 0.041* | 0.034 | 0.027* | 0.044* | 0.015*
CC(CCc1ccccc1)NC(=O)C(=O)Nc1ccccc1 (stereo unspecified) | 8 | 0.17 | 5 | 15 | -8 | -18 | nt | nt | nt | nt | nt | nt
CC(C)c1ccc(/C=N/NC(=O)c2ccccc2Cl)cc1 | nt | -4.4* | 11 | -8 | -23 | -18 | 0.0054 | 0.005 | 0.024* | 0.0072 | ? | 0.01
O=c1c2ccccc2[nH]c(=S)n1Cc1ccc2c(c1)OCO2 | nt | 10* | 1 | -19 | 1 | -7 | ? | 0.012* | 0.031 | 0.0098* | 0.019 | 0.013*
SMILES | NPY-Y2 antag | KCC2 mod | NPY-Y1 antag | NPY1 pot ag | NPY-Y2 PAM-ag | Furin inhibitor | KCC2 secondary | KCC2 bumet counter | KCC2 secondary2 | HEK counter1 | KCC2 retest ouab | HEK counter2
CCCCc1c(C)nc2ccc(C)cc2c1SCCC(=O)O | nt | -3.8* | -2 | -21 | 8 | -13 | 0.0065 | ? | 0.023* | 0.0075 | 0.015* | 0.01
O=C(CC(Cc1ccccc1)c1ccco1)NC1CCCCC1 (stereo unspecified) | 5 | nt | 9 | 6 | -4 | -20 | 0.011 | 0.0063 | 0.028* | 0.0077 | 0.013* | 0.01
CC1=CN2C(=N)/C(=C/c3ccc(C)o3)C(=O)N=C2S1 | 2 | 8.8* | 0 | 6 | 8 | -7 | 0.01 | 0.028* | 0.032 | 0.013* | 0.023 | ?
COc1cc([N+](=O)[O-])ccc1NC(=O)CSc1n[nH]c(C(C)C)n1 | nt | -0.47 | -3 | -25 | 0 | -18 | nt | nt | nt | nt | nt | nt
Cc1cc(C(=O)NC(=S)Nc2ccccc2N2CCCC2)ccc1[N+](=O)[O-] | 11 | 2.3 | 5 | 6 | 10 | -13 | nt | nt | nt | nt | nt | nt
N=c1c2c(-c3ccccc3)c(-c3ccccc3)n(Cc3ccco3)c2ncn1CCCO | nt | -0.029 | nt | -47 | -46 | -12 | nt | nt | nt | nt | nt | nt
Cc1ccc(/C=C(\CCC(=O)O)c2nc3ccccc3s2)cc1[N+](=O)[O-] | 15 | -6.9* | 18 | -22 | -26 | -8 | 0.0057 | 0.0048 | 0.022* | 0.0058* | 0.01* | ?
Cc1cccc(-c2n[nH]c(=S)n2/N=C/c2ccc(C)s2)c1 | 5 | 13* | 1 | 2 | 0 | -1 | 0.011 | 0.031* | 0.033 | 0.016* | 0.028 | 0.012*
CCCCC(=O)Nc1ccc(C(=O)NNC(=S)NC(=O)c2ccco2)cc1 | nt | 7.2* | -3 | 6 | 8 | -12 | 0.011 | 0.031* | 0.034 | ? | 0.03* | ?

Screening results: PubChem BioAssay, several laboratories
